Legend:
Trypanosoma cruzi [1] = assay: Antitrypanosomal activity against Trypanosoma cruzi Tulahuen 2 epimastigotes; type: functional, organism-based
Trypanosoma cruzi [2] = assay: Antitrypanosomal activity against Trypanosoma cruzi Tulahuen 2 epimastigotes assessed as inhibition of parasite growth at 25 uM relative to control; type: functional; conditions: read-out: GI
Method in brief: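 Epimastigotes of T. cruzi Tulahuen 2 strain exposed to compound at 25 µM. Growth inhibition is given as percentage relative to untreated parasites. Values are means of three separate experiments, SD under 10%.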

[3] = Octanol-water partition coefficient of the compound; type: physicochemical

**Q.** What does the source list for `COc1ccc2c(c1)[n+]([O-])c(C#N)c(-c1ccc(OC(F)(F)F)cc1)[n+]2[O-]`?
**A.** IC50 (Trypanosoma cruzi [1]): 8.2 µM; inhibition of growth at 25 µM (Trypanosoma cruzi [2]): 100%; logP [3]: 1.69

**Q.** For `COc1ccc(-c2c(C#N)[n+]([O-])c3ccccc3[n+]2[O-])cc1`, which IC50 (Trypanosoma cruzi [1]) is on record?
**A.** 19.3 µM

**Q.** And the inhibition of growth at 25 µM (Trypanosoma cruzi [2])?
**A.** 110%

**Q.** What about the logP [3] of the same compound?
**A.** 1.58

**Q.** For `N#Cc1c(N2CCN(c3cccc(C(F)(F)F)c3)CC2)[n+]([O-])c2ccc(Cl)cc2[n+]1[O-]`, which IC50 (Trypanosoma cruzi [1]) is on record?
**A.** 6.7 µM

**Q.** And the inhibition of growth at 25 µM (Trypanosoma cruzi [2])?
**A.** 94%

**Q.** And the logP [3]?
**A.** 2.99

**Q.** Which IC50 (Trypanosoma cruzi [1]) does the source give for `N#Cc1c(-c2ccc(F)cc2)[n+]([O-])c2cc(Cl)c(Cl)cc2[n+]1[O-]` here?
**A.** 11.3 µM

**Q.** What about the inhibition of growth at 25 µM (Trypanosoma cruzi [2]) of the same compound?
**A.** 85.3%

**Q.** What about the logP [3] of the same compound?
**A.** 2.98

**Q.** With `N#Cc1c(-c2ccc(OC(F)(F)F)cc2)[n+]([O-])c2ccc(Cl)cc2[n+]1[O-]` as the compound, how does the IC50 (Trypanosoma cruzi [1]) read?
**A.** 8.3 µM

**Q.** And the inhibition of growth at 25 µM (Trypanosoma cruzi [2])?
**A.** 89.1%

**Q.** What about the logP [3] of the same compound?
**A.** 2.45

**Q.** With `N#Cc1c(-c2ccccc2)[n+]([O-])c2ccc(Cl)cc2[n+]1[O-]` as the compound, how does the IC50 (Trypanosoma cruzi [1]) read?
**A.** 18.1 µM

**Q.** What about the inhibition of growth at 25 µM (Trypanosoma cruzi [2]) of the same compound?
**A.** 97.8%

**Q.** What about the logP [3] of the same compound?
**A.** 2.35

**Q.** With `Cc1ccc2c(c1)[n+]([O-])c(C#N)c(-c1cccs1)[n+]2[O-]` as the compound, how does the IC50 (Trypanosoma cruzi [1]) read?
**A.** 14.8 µM

**Q.** And the inhibition of growth at 25 µM (Trypanosoma cruzi [2])?
**A.** 74.3%

**Q.** What about the logP [3] of the same compound?
**A.** 1.62

**Q.** Which IC50 (Trypanosoma cruzi [1]) does the source give for `COc1ccccc1N1CCN(c2c(C#N)[n+]([O-])c3cc(Cl)ccc3[n+]2[O-])CC1` here?
**A.** 6.5 µM

**Q.** And the inhibition of growth at 25 µM (Trypanosoma cruzi [2])?
**A.** 100%

**Q.** And the logP [3]?
**A.** 1.91

**Q.** What does the source list for `N#Cc1c(-c2ccc(OC(F)(F)F)cc2)[n+]([O-])c2ccc(C(F)(F)F)cc2[n+]1[O-]`?
**A.** IC50 (Trypanosoma cruzi [1]): 9.2 µM; inhibition of growth at 25 µM (Trypanosoma cruzi [2]): 100%; logP [3]: 2.79

**Q.** Which IC50 (Trypanosoma cruzi [1]) does the source give for `COc1ccc(-c2c(C#N)[n+]([O-])c3cc(C)c(C)cc3[n+]2[O-])cc1` here?
**A.** 18.3 µM

**Q.** And the inhibition of growth at 25 µM (Trypanosoma cruzi [2])?
**A.** 100%

**Q.** And the logP [3]?
**A.** 2.06

**Q.** What does the source list for `Cc1ccc(-c2c(C#N)[n+]([O-])c3cc(C)c(C)cc3[n+]2[O-])cc1`?
**A.** IC50 (Trypanosoma cruzi [1]): 21.2 µM; inhibition of growth at 25 µM (Trypanosoma cruzi [2]): 98.2%; logP [3]: 2.57

**Q.** Which IC50 (Trypanosoma cruzi [1]) does the source give for `Cc1cc2c(cc1C)[n+]([O-])c(-c1ccc(F)cc1)c(C#N)[n+]2[O-]` here?
**A.** 16.4 µM

**Q.** What about the inhibition of growth at 25 µM (Trypanosoma cruzi [2]) of the same compound?
**A.** 92.5%

**Q.** What about the logP [3] of the same compound?
**A.** 2.72

**Q.** Which IC50 (Trypanosoma cruzi [1]) does the source give for `N#Cc1c(-c2ccc(F)cc2)[n+]([O-])c2ccccc2[n+]1[O-]` here?
**A.** 15.2 µM

**Q.** What about the inhibition of growth at 25 µM (Trypanosoma cruzi [2]) of the same compound?
**A.** 82.8%

**Q.** What about the logP [3] of the same compound?
**A.** 2.23

**Q.** For `Cc1ccc(-c2c(C#N)[n+]([O-])c3cc(C)ccc3[n+]2[O-])cc1`, which IC50 (Trypanosoma cruzi [1]) is on record?
**A.** 50 µM

**Q.** What about the inhibition of growth at 25 µM (Trypanosoma cruzi [2]) of the same compound?
**A.** 41.6%

**Q.** What about the logP [3] of the same compound?
**A.** 2.33

From ChEMBL document CHEMBL1208769, “Anti-T. cruzi activities and QSAR studies of 3-arylquinoxaline-2-carbonitrile di-N-oxides” (Bioorg Med Chem Lett, 2010)
